Test results taken from ChEMBL document CHEMBL1158960, “Constituents of leguminous plants, XIII. New triterpenoid saponins from Wistaria brachybotrys” (J Nat Prod, 1991).

Columns and labels:
Type in all cases: cell-based
Raji [1] = test: Inhibition of 12-O-tetradecanoylphorbol-13-acetate-induced EBV-early antigen activation in human Raji cells at 100 molar ratio after 48 hrs relative to TPA; set-up: scale not given: the % may be the effect or the level left; conditions: human gammaherpesvirus 4
How it was run: (§1)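 EBV-EA activation induced in Raji cells by TPA (20 ng = 32 pmol); test triterpenoid dosed as mol ratio to TPA. Results expressed relative to positive control set at 100%, averages of three determinations ± SD.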

Raji [2] = test: Inhibition of 12-O-tetradecanoylphorbol-13-acetate-induced EBV-early antigen activation in human Raji cells at 500 molar ratio after 48 hrs relative to TPA; conditions: human gammaherpesvirus 4; how it was run: as §1
Raji [3] = test: Inhibition of 12-O-tetradecanoylphorbol-13-acetate-induced EBV-early antigen activation in human Raji cells at 1000 molar ratio after 48 hrs relative to TPA; set-up: scale not given: the % may be the effect or the level left; conditions: human gammaherpesvirus 4; how it was run: as §1
[4] = Cytotoxicity against human Raji cells assessed as cell viability at 10 molar ratio; conditions: read-out: Activity
How it was run: (§2)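 Raji cells exposed to TPA (20 ng = 32 pmol) together with test triterpenoid, dosed as mol ratio to TPA; viability of Raji cells recorded alongside EBV-EA assay, given as percentage.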

[5] = Cytotoxicity against human Raji cells assessed as cell viability at 1000 molar ratio; conditions: read-out: Activity; how it was run: as §2
[6] = Cytotoxicity against human Raji cells assessed as cell viability at 500 molar ratio; conditions: read-out: Activity; how it was run: as §2
Raji [7] = test: Inhibition of 12-O-tetradecanoylphorbol-13-acetate-induced EBV-early antigen activation in human Raji cells at 10 molar ratio after 48 hrs relative to TPA; set-up: scale not given: the % may be the effect or the level left; conditions: human gammaherpesvirus 4; how it was run: as §1
[8] = Cytotoxicity against human Raji cells assessed as cell viability at 100 molar ratio; conditions: read-out: Activity; how it was run: as §2

| SMILES | Activity (Raji [1]) [%] | EBV-EA activation remaining (% of TPA control) (Raji [2]) [%] | Activity (Raji [3]) [%] | viability at 10 molar ratio [4] [%] | viability at 1000 molar ratio [5] [%] | viability at 500 molar ratio [6] [%] | Activity (Raji [7]) [%] | viability at 100 molar ratio [8] [%] |
| --- | --- | --- | --- | --- | --- | --- | --- | --- |
| COC(=O)[C@H]1O[C@@H](O[C@H]2CC[C@@]3(C)[C@@H](CC[C@]4(C)[C@@H]3CC=C3[C@@H]5CC(C)(C)CC(=O)[C@]5(C)CC[C@]34C)[C@@]2(C)CO)[C@H](O[C@@H]2O[C@H](CO)[C@H](O)[C@H](O)[C@H]2O[C@@H]2O[C@@H](C)[C@H](O)[C@@H](O)[C@H]2O)[C@@H](O)[C@@H]1O [DEHYDROSOYASAPONIN I] | 88.5 | 67.8 | 50.3 | > 80 | 60 | > 80 | 100 | > 80 |
| CC1(C)CC(=O)[C@]2(C)CC[C@]3(C)C(=CC[C@@H]4[C@@]5(C)CC[C@H](O)[C@](C)(CO)[C@@H]5CC[C@]43C)[C@@H]2C1 [SOYASAPOGENOL E] | 43.9 | 0 | 0 | > 80 | > 80 | > 80 | 89.5 | > 80 |
| COC(=O)[C@H]1O[C@@H](O[C@H]2CC[C@@]3(C)[C@@H](CC[C@]4(C)[C@@H]3CC=C3[C@@H]5CC(C)(C)CC(=O)[C@]5(C)CC[C@]34C)[C@@]2(C)CO)[C@H](O[C@@H]2OC[C@@H](O)[C@H](O)[C@H]2O[C@@H]2O[C@@H](C)[C@H](O)[C@@H](O)[C@H]2O)[C@@H](O)[C@@H]1O [WISTARIASAPONIN D] | 86.1 | 51 | 0 | > 80 | 10 | > 80 | 92.8 | > 80 |
| COC(=O)[C@H]1O[C@@H](O[C@H]2CC[C@@]3(C)[C@@H](CC[C@]4(C)[C@@H]3CC=C3[C@@H]5C[C@@](C)(C(=O)OC)C[C@@H](OC(C)=O)[C@]5(C)CC[C@]34C)[C@@]2(C)CO)[C@H](O[C@@H]2OC[C@@H](O)[C@H](O)[C@H]2O[C@@H]2O[C@@H](C)[C@H](O)[C@@H](O)[C@H]2O)[C@@H](O)[C@@H]1O [WISTARIASAPONIN G] | 62.6 | 15.4 |  | > 80 | 0 | 10 | 79.7 | > 80 |
